Test results reported in ChEMBL document CHEMBL3868630, “Synthesis, anti-proliferative activity, SAR study, and preliminary in vivo toxicity study of substituted N,N'-bis(arylmethyl)benzimidazolium salts against a panel of non-small cell lung cancer cell lines” (Bioorg Med Chem, 2017).
Each block holds one molecule with its values, some of them ahead of it.

Experiments:
[1] = Cytotoxicity against human NCI-H460 cells assessed as decrease in cell viability after 72 hrs by MTT assay; type: functional, cell-based; settings: NCI-H460, 72 h
In short: (§1)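 Cells kept in RPMI 1640 with 10% FBS at 37 °C, 5% CO2, passaged every 2-3 days; seeded at 5,000-7,000 cells/well and left 24 h. Compounds dissolved in 1% DMSO, diluted in fresh medium to 1, 4, 16 and 32 µM, added in sextuplicate; 72 h exposure. MTT added for 3-4 h, medium removed, DMSO added for 15 min at 37 °C, OD read at 540 nm.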

[2] = Aqueous solubility of the compound; type: physicochemical
[3] = Cytotoxicity against human A549 cells assessed as decrease in cell viability after 72 hrs by MTT assay; type: functional, cell-based; settings: A549, 72 h; in short: as §1
[4] = Cytotoxicity against human HCC827 cells assessed as decrease in cell viability after 72 hrs by MTT assay; type: functional, cell-based; settings: HCC827, 72 h; in short: as §1
[5] = Cytotoxicity against human NCI-H1975 cells assessed as decrease in cell viability after 72 hrs by MTT assay; type: functional, cell-based; settings: NCI-H1975, 72 h; in short: as §1
[6] = Growth inhibition of human NCI-H460 cells after 48 hrs by SRB assay; type: functional; settings: NCI-H460, 48 h
[7] = Cytotoxicity against human EKVX cells assessed as cell growth at 10 uM after 48 hrs by SRB assay relative to control; type: functional; settings: read-out: Activity
[8] = Cytotoxicity against human NCI-H460 cells assessed as cell growth at 10 uM after 48 hrs by SRB assay relative to control; type: functional; settings: NCI-H460, 48 h, read-out: Activity
[9] = Cytotoxicity against human NCI-H226 cells assessed as cell growth at 10 uM after 48 hrs by SRB assay relative to control; type: functional; settings: NCI-H226, 48 h, read-out: Activity
[10] = Growth inhibition of human A549 cells after 48 hrs by SRB assay; type: functional; settings: A549, 48 h
[11] = Cytotoxicity against human A549 cells assessed as cell growth at 10 uM after 48 hrs by SRB assay relative to control; type: functional; settings: A549, 48 h, read-out: Activity
[12] = Cytotoxicity against human HOP62 cells assessed as cell growth at 10 uM after 48 hrs by SRB assay relative to control; type: functional; settings: HOP-62, 48 h, read-out: Activity
[13] = Growth inhibition of human NCI-H322M cells after 48 hrs by SRB assay; type: functional; settings: for CC50: read-out: LC50 (the source's name)
[14] = Growth inhibition of human NCI-H522 cells after 48 hrs by SRB assay; type: functional; settings: NCI-H522, 48 h
[15] = Growth inhibition of human HOP92 cells after 48 hrs by SRB assay; type: functional; settings: HOP-92, 48 h
[16] = Cytotoxicity against human NCI-H322M cells assessed as cell growth at 10 uM after 48 hrs by SRB assay relative to control; type: functional; settings: read-out: Activity
[17] = Cytotoxicity against human NCI-H23 cells assessed as cell growth at 10 uM after 48 hrs by SRB assay relative to control; type: functional; settings: NCI-H23, 48 h, read-out: Activity
[18] = Growth inhibition of human HOP62 cells after 48 hrs by SRB assay; type: functional; settings: HOP-62, 48 h
[19] = Growth inhibition of human NCI-H226 cells after 48 hrs by SRB assay; type: functional; settings: NCI-H226, 48 h
[20] = Growth inhibition of human NCI-H23 cells after 48 hrs by SRB assay; type: functional; settings: NCI-H23, 48 h
[21] = Cytotoxicity against human HOP92 cells assessed as cell growth at 10 uM after 48 hrs by SRB assay relative to control; type: functional; settings: HOP-92, 48 h, read-out: Activity
[22] = Growth inhibition of human EKVX cells after 48 hrs by SRB assay; type: functional
[23] = Cytotoxicity against human NCI-H522 cells assessed as cell growth at 10 uM after 48 hrs by SRB assay relative to control; type: functional; settings: NCI-H522, 48 h, read-out: Activity
[24] = read-out: LC50 (the source's name)

solubility [2]: 1000 µg/mL
Structure (SMILES): COCCOCCOCc1n(Cc2ccc3ccccc3c2)c2cc(C)c(C)cc2[n+]1Cc1ccc2ccccc2c1.[Br-]
IC50 [1]: < 1 µM
IC50 [3]: 2 µM
IC50 [4]: 2 µM
IC50 [5]: < 1 µM

Structure (SMILES): Cc1n(Cc2ccc3ccccc3c2)c2ccccc2[n+]1Cc1ccc2ccccc2c1.[Br-]
GI50 [6]: 1470 nM
TGI [6]: 3020 nM
growth at 10 µM [7]: 9.57%
IC50 [1]: 3 µM
growth at 10 µM [8]: -73.9%
growth at 10 µM [9]: -9.12%
GI50 [10]: 1760 nM
LC50 [10]: 6.55 µM
TGI [10]: 3.4 µM
solubility [2]: < 500 µg/mL
growth at 10 µM [11]: 8.96%
growth at 10 µM [12]: -62%
GI50 [13]: 1560 nM
TGI [13]: 3 µM
CC50 [13]: 5.78 µM
GI50 [14]: 36 nM
TGI [14]: 2270 nM
GI50 [15]: 31.7 nM
LC50 [15]: 5.03 µM
TGI [15]: 2060 nM
growth at 10 µM [16]: 9.37%
growth at 10 µM [17]: -29.5%
GI50 [18]: 1690 nM
TGI [18]: 3.24 µM
GI50 [19]: 1440 nM
TGI [19]: 3.2 µM
TGI [20]: 2.76 µM
IC50 [3]: 4 µM
growth at 10 µM [21]: -68.2%
IC50 [4]: 4 µM
GI50 [22]: 1780 nM
TGI [22]: 4.08 µM
IC50 [5]: 2 µM

solubility [2]: < 500 µg/mL
Structure (SMILES): O=C(OCc1ccc2ccccc2c1)c1ccc2c(c1)n(Cc1ccc3ccccc3c1)c[n+]2Cc1ccc2ccccc2c1.[Br-]
IC50 [1]: 4 µM
IC50 [3]: 7 µM
IC50 [4]: 7 µM
IC50 [5]: 4 µM

solubility [2]: < 500 µg/mL
Structure (SMILES): OCCCc1n(Cc2ccc3ccccc3n2)c2ccccc2[n+]1Cc1ccc2ccccc2c1.[Br-]
IC50 [1]: 4 µM
IC50 [3]: 12 µM
IC50 [4]: 11 µM
IC50 [5]: 3 µM

Structure (SMILES): COC(=O)c1cc2c(cc1C(=O)OC)[n+](Cc1ccc3ccccc3c1)cn2Cc1ccc2ccccc2c1.[Br-]
growth at 10 µM [7]: 94.3%
IC50 [1]: 26 µM
growth at 10 µM [8]: 94.5%
growth at 10 µM [9]: 77.7%
solubility [2]: < 500 µg/mL
growth at 10 µM [11]: 92.2%
growth at 10 µM [12]: 78.8%
growth at 10 µM [16]: 90.6%
growth at 10 µM [23]: 77.3%
growth at 10 µM [17]: 93.2%
IC50 [3]: 23 µM
growth at 10 µM [21]: 84.7%
IC50 [4]: 20 µM
IC50 [5]: 15 µM

Structure (SMILES): COC(=O)c1ccc2c(c1)n(Cc1ccc3ccccc3c1)c[n+]2Cc1ccc2ccccc2c1.[Br-]
growth at 10 µM [7]: 71%
IC50 [1]: 9 µM
growth at 10 µM [8]: 28.6%
growth at 10 µM [9]: 61.3%
solubility [2]: < 500 µg/mL
growth at 10 µM [11]: 75%
growth at 10 µM [12]: 63.8%
growth at 10 µM [16]: 57.2%
growth at 10 µM [23]: 26.3%
growth at 10 µM [17]: 34.6%
IC50 [3]: 16 µM
growth at 10 µM [21]: -10.7%
IC50 [4]: 12 µM
IC50 [5]: 7 µM

Structure (SMILES): Cc1cc2c(cc1C)[n+](Cc1ccc3ccccc3n1)cn2Cc1ccc2ccccc2n1.[Cl-]
GI50 [6]: 630 nM
LC50 [6]: 6.2 µM
TGI [6]: 2210 nM
growth at 10 µM [7]: 39.6%
IC50 [1]: 2 µM
growth at 10 µM [8]: 0.34%
growth at 10 µM [9]: 9.61%
GI50 [10]: 2830 nM
LC50 [10]: 63.5 µM
TGI [10]: 13 µM
solubility [2]: 1400 µg/mL
growth at 10 µM [11]: 30.4%
growth at 10 µM [12]: 4.38%
GI50 [13]: 1370 nM
TGI [13]: 8.62 µM
CC50 [13]: 30.5 µM
GI50 [14]: 704 nM
TGI [14]: 2470 nM
CC50 [14, 24]: 6.89 µM
GI50 [15]: 484 nM
LC50 [15]: 5.22 µM
TGI [15]: 2000 nM
growth at 10 µM [16]: 36%
growth at 10 µM [17]: 1.58%
GI50 [18]: 1270 nM
TGI [18]: 3.13 µM
CC50 [18, 24]: 7.72 µM
GI50 [19]: 1590 nM
LC50 [19]: > 100 µM
TGI [19]: 4.01 µM
GI50 [20]: 736 nM
LC50 [20]: 29.6 µM
TGI [20]: 3.53 µM
IC50 [3]: 4 µM
growth at 10 µM [21]: -27.3%
IC50 [4]: 3 µM
GI50 [22]: 2290 nM
LC50 [22]: 66 µM
TGI [22]: 11.1 µM
IC50 [5]: < 1 µM
